From paper PMC4883002 (Environmental science & technology, 2016)
Where a name gives a salt, the structure may show the parent alone.

Columns and labels:
[1] = target: human serum albumin (HSA) Site I (Homo sapiens, UniProt P02768); experiment: Displacement of the Site I-selective fluorescent probe DNSA from HSA; format: binding; settings: for Site I binding (DNSA displacement), result in words: 10 µM HSA, 20 µM DNSA, pH 7.4, 25°C, numeric EC50 values only in Figures 4-6; for fluorescence of the site I probe, DNSA: at higher concentrations of ligand
Summary of the method: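 Fatty acid- and globulin-free HSA in 0.1 M potassium phosphate, pH 7.4, with DNSA probe and increasing ligand concentrations (DMSO stocks; final DMSO <0.8% v/v; DMSO-only controls). Fluorescence read after 5 min at 25°C, ex 350/em 460 nm. Triplicates, each averaging six readings, as % of control.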

HSA [2] = settings: cited from earlier work
HSA [3] = settings: cited from earlier work; remark: listed apart in the source
human serum albumin = settings: HSA binding, previously published; cited from earlier work

Sequence of human serum albumin (HSA) Site I (P02768 25-609): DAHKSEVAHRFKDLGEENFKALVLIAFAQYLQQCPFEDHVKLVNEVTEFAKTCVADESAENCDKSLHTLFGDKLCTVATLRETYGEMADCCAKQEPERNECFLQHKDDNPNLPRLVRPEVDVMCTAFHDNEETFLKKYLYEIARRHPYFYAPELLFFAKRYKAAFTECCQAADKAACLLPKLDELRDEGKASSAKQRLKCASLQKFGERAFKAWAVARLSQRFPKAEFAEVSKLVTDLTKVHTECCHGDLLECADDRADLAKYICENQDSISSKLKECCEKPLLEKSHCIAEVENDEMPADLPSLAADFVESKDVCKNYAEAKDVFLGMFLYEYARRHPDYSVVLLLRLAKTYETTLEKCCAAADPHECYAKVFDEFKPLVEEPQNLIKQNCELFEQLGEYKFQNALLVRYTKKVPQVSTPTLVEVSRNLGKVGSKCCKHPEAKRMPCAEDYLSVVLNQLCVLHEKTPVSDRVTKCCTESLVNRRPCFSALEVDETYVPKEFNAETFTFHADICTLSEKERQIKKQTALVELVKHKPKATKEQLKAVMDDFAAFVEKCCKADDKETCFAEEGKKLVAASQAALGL

| Compound | Site I binding (DNSA displacement), result in words [1] | binding to Site II (HSA [2]) | binding to Sudlow Site I (HSA [2]) | further results |
| --- | --- | --- | --- | --- |
| Oc1ccc(-c2ccc(Cl)cc2)cc1 [4’-OH-PCB 3] | significant binding |  |  |  |
| Oc1ccc(-c2cc(Cl)ccc2Cl)cc1 [4’-OH-PCB 9] | no significant binding |  |  |  |
| O=S(=O)(O)Oc1ccc(-c2ccc(Cl)cc2)cc1 [4’-PCB 3 sulfate] | significant binding |  |  |  |
| O=S(=O)(O)Oc1ccc(-c2ccc(Cl)c(Cl)c2)cc1 [4’-PCB 12 sulfate] | no significant binding |  |  |  |
| O=S(=O)(O)Oc1ccc(-c2ccc(Cl)c(Cl)c2)c(Cl)c1 [4’-PCB 33 sulfate] |  |  |  | fluorescence of the site I probe, DNSA [1]: increased |
| O=S(=O)(O)Oc1ccc(-c2ccc(Cl)c(Cl)c2)cc1Cl [4’-PCB 35 sulfate] | lack of interaction |  |  | fluorescence of the site I probe, DNSA [1]: increased |
| Clc1ccc(-c2cc(Cl)c(Cl)cc2Cl)cc1Cl [PCB 118] |  | no binding | bound with high affinity |  |
| Clc1cc(Cl)c(-c2cc(Cl)c(Cl)cc2Cl)cc1Cl [PCB 153] |  | no binding | bound with high affinity | HSA binding site (HSA [3]): bound to a single site of HSA, Sudlow Site II |
| Clc1ccc(-c2cc(Cl)c(Cl)c(Cl)c2)cc1Cl [compound 126] |  | no binding | bound with high affinity |  |
| O=C(O)c1ccccc1Nc1cccc(C(F)(F)F)c1 [flufenamic acid] |  |  |  | Ka (human serum albumin): 156000 M⁻¹ |
